Test results as given in ChEMBL document CHEMBL3751829, “Synthesis and biological evaluation of 3-tetrazolo steroidal analogs: Novel class of 5α-reductase inhibitors” (Bioorg Med Chem, 2016).

Legend:
[1] = system: Rattus norvegicus; experiment: Decrease in ventral prostate organ weight in male wistar rat at 5ml/kg, po qd measured on 15th day after 24 hrs of last dose; format: functional, Prostate gland; design: scale not given: the % may be the effect or the level left
[2] = molecular target: T1, 3-oxo-5-alpha-steroid 4-dehydrogenase 1 (Homo sapiens) (UniProt P18405); experiment: Inhibition of human 5alpha-1 reductase expressed in HEK293 cells assessed as suppression of conversion of [3]androstenedione at 10 uM incubated for 30 mins by radioactivity-based HPLC analysis; format: cell-based
T1 sequence (whole entry): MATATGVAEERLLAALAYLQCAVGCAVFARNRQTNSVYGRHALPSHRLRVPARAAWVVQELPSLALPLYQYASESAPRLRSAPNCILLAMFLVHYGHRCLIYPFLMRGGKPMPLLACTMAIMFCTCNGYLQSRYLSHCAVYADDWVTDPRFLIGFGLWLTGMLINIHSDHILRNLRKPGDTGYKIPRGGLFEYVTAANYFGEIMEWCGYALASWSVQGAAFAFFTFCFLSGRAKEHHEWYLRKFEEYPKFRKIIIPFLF
In short: (§1)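 Stably transfected HEK293 lines expressing 5AR-1 (HEK-I) or 5AR-2 (HEK-II) were sonicated in saccharose/Tris/EDTA buffer. The suspension was incubated at 37 °C for 30 min with 500 nM androstenedione solution plus [3H]androstenedione and an NADP/glucose/G6PDH regenerating system. Test compounds were added in 2% DMSO. The reaction was stopped with ether; steroids were extracted and analysed by radio-HPLC.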

[3] = system: Rattus norvegicus; experiment: Decrease in dorsal prostate organ weight in male wistar rat at 5ml/kg, po qd measured on 15th day after 24 hrs of last dose; format: functional, Prostate gland; design: scale not given: the % may be the effect or the level left
[4] = molecular target: T2, 3-oxo-5-alpha-steroid 4-dehydrogenase 2 (Homo sapiens) (UniProt P31213); experiment: Inhibition of human 5alpha-2 reductase expressed in HEK293 cells assessed as suppression of conversion of [3]androstenedione at 10 uM incubated for 30 mins by radioactivity-based HPLC analysis; format: cell-based; in short: as §1
T2 sequence (whole entry): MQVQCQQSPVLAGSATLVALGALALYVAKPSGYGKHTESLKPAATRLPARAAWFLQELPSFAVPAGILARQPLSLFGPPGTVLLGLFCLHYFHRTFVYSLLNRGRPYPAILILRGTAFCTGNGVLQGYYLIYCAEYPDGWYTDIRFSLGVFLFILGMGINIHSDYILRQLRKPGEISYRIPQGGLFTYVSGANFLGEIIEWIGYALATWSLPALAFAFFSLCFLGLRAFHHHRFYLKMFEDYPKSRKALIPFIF

[5] = system: Rattus norvegicus; experiment: Increase in body weight gain in male wistar rat at 5ml/kg, po qd measured on 15th day after 24 hrs of last dose (Rvb=9.412+/-1.632g%); format: ADME, organism-based; details: in vivo
[6] = system: Rattus norvegicus; experiment: Effect on organ weight in male wistar rat assessed as ventral prostate tissue weight per 100g at 5ml/kg, po qd measured on 15th day after 24 hrs of last dose (Rvb=59.494+/- 4.733 mg/100g); format: functional, Prostate gland
[7] = system: Rattus norvegicus; experiment: Decrease in epididymis organ weight in male wistar rat at 5ml/kg, po qd measured on 15th day after 24 hrs of last dose; format: functional; design: scale not given: the % may be the effect or the level left
[8] = system: Rattus norvegicus; experiment: Toxicity in male wistar rat assessed induction of mortality at 5ml/kg, po qd measured on 15th day after 24 hrs of last dose; format: organism-based; details: in vivo
In short: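 Mature male Wistar rats, groups of 5, standard diet. Compounds suspended in 0.50% CMC sodium given orally at 5 ml/kg once daily for 14 days; controls received vehicle only. Animals weighed and killed under ether on day 15, 24 h after last dose.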

[9] = system: Rattus norvegicus; experiment: Effect on organ weight in male wistar rat assessed as vas deferens tissue weight per 100g at 5ml/kg, po qd measured on 15th day after 24 hrs of last dose (Rvb=67.613+/-3.248 mg/100g); format: functional
[10] = system: Rattus norvegicus; experiment: Effect on organ weight in male wistar rat assessed as liver tissue weight per 100g at 5ml/kg, po qd measured on 15th day after 24 hrs of last dose (Rvb=2.994+/- 0.254 g/100g); format: ADME, organism-based; details: in vivo
[11] = molecular target: T3, 3-oxo-5-alpha-steroid 4-dehydrogenase 2 (Homo sapiens, UniProt P31213); experiment: Inhibition of human 5alpha-2 reductase expressed in HEK293 cells assessed as suppression of conversion of [3]androstenedione incubated for 30 mins by radioactivity-based HPLC analysis; format: cell-based; in short: as §1
T3 sequence (P31213 whole entry): T2 sequence (whole entry)

[12] = molecular target: T4, 3-oxo-5-alpha-steroid 4-dehydrogenase 1 (Homo sapiens, UniProt P18405); experiment: Inhibition of human 5alpha-1 reductase expressed in HEK293 cells assessed as suppression of conversion of [3]androstenedione incubated for 30 mins by radioactivity-based HPLC analysis; format: cell-based; in short: as §1
T4 sequence (P18405 whole entry): T1 sequence (whole entry)

[13] = system: Rattus norvegicus; experiment: Decrease in vas deferens organ weight in male wistar rat at 5ml/kg, po qd measured on 15th day after 24 hrs of last dose; format: functional; design: scale not given: the % may be the effect or the level left
[14] = system: Rattus norvegicus; experiment: Effect on organ weight in male wistar rat assessed as seminal vesicles tissue weight per 100g at 5ml/kg, po qd measured on 15th day after 24 hrs of last dose (Rvb=175.439+/-12.833 mg/100g); format: ADME, organism-based; details: in vivo
[15] = system: Rattus norvegicus; experiment: Effect on organ weight in male wistar rat assessed as dorsal prostate tissue weight per 100g at 5ml/kg, po qd measured on 15th day after 24 hrs of last dose (Rvb=50.325+/-7.519 mg/100g); format: functional, Prostate gland
[16] = system: Rattus norvegicus; experiment: Effect on organ weight in male wistar rat assessed as adrenal tissue weight per 100g at 5ml/kg, po qd measured on 15th day after 24 hrs of last dose (Rvb=14.762 +/-0.600 mg/100g); format: ADME, organism-based; details: in vivo
[17] = system: Rattus norvegicus; experiment: Effect on organ weight in male wistar rat assessed testis tissue weight per 100g at 5ml/kg, po qd measured on 15th day after 24 hrs of last dose (Rvb=1054.099+/- 55.648 mg/100g); format: ADME, organism-based; details: in vivo
[18] = system: Rattus norvegicus; experiment: Effect on organ weight in male wistar rat assessed as epididymis tissue weight per 100g at 5ml/kg, po qd measured on 15th day after 24 hrs of last dose (Rvb=187.356+/- 5.961 mg/100g); format: functional
[19] = molecular target: T2, 3-oxo-5-alpha-steroid 4-dehydrogenase 2 (Homo sapiens); experiment: Inhibition of human 5alpha-2 reductase expressed in HEK293 cells assessed as suppression of conversion of [3]androstenedione at 2 uM incubated for 30 mins by radioactivity-based HPLC analysis; format: cell-based; in short: as §1
[20] = molecular target: T1, 3-oxo-5-alpha-steroid 4-dehydrogenase 1 (Homo sapiens); experiment: Inhibition of human 5alpha-1 reductase expressed in HEK293 cells assessed as suppression of conversion of [3]androstenedione at 2 uM incubated for 30 mins by radioactivity-based HPLC analysis; format: cell-based
In short: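 Lysates of stably transfected HEK293 cells (80% confluent cells sonicated in 300 mM saccharose, 5 mM Tris–HCl, 0.1 mM EDTA). Master mix: Tris buffer, androstenedione (500 nM solution) plus tracer [3H]androstenedione, NADP/glucose/glucose-6-P-dehydrogenase regenerating system; compound added in 2% DMSO. Cell suspension mixed 1:1 with master mix, 37 °C for 30 min. Stopped with ether; steroids extracted, dried, taken up in methanol, radio-HPLC.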

[21] = Cytotoxicity against human DU145 cells by rapid colorimetric assay; format: functional, cell-based, DU-145; details: du-145
In short: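 Antiproliferative test on DU-145 cells using the Mosmann method. Seven concentrations were tested in culture medium.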

Work on `CC(=O)C1CC[C@H]2[C@@H]3CC=C4C=C(c5nnn[nH]5)CC[C@]4(C)[C@H]3CC[C@]12C` (stereo partly specified) yielded an Activity [1] of 35.4%, an inhibition [2] of 95% and an Activity [3] of 17.78%. It also gave an inhibition [4] of 100%, an Activity [5] of 8.328 g% and an Activity [6] of 38.433 mg. For the same compound, the Activity [7] was 31.76%, the Activity [8] was “Non-toxic” and the Activity [9] was 29.009 mg. It also gave an Activity [10] of 3.649 g, an IC50 [11] of 15.6 nM and an IC50 [12] of 547 nM. It also gave an Activity [13] of 57.1%, an Activity [14] of 78.265 mg and an Activity [15] of 41.379 mg. The Activity [16] was 17.762 mg, the Activity [17] was 844.538 mg and the Activity [18] was 127.85 mg. For the same compound, the inhibition [19] was 100%, the inhibition [20] was 82.6% and the IC50 [21] was “Not Active”.
